# From PubChem BioAssay
# This is a sample that favours compounds with a hit; in the whole collection about 2.9% have one here.
# M1 ag parental = counter-screen for M1 agonists: effect in parental CHO-K1 cells. Fluo-8 calcium fluorescence; scaled to maximal ATP response, vehicle zero. activation, % at 3 µM. 0.48% of 360,000 active. AID 602248; in the data active = activation above about 15%;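 note: untransfected CHO-K1 host cells lacking M1 receptor as counterscreen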
# OX1R antag-1 = human HCRTR1 antagonism; O43613; CHO/OX1R cells, Fluo-8 calcium fluorescence, orexin A; inhibition, % at 5 µM; AID 434989; 0.43% of 330,000 active;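 active = inhibition above its plate's threshold, mean inhibition of all tested compounds on the plate plus 3 SD, cut at about 37% in these data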
# Target sequence (O43613 whole entry, looked up): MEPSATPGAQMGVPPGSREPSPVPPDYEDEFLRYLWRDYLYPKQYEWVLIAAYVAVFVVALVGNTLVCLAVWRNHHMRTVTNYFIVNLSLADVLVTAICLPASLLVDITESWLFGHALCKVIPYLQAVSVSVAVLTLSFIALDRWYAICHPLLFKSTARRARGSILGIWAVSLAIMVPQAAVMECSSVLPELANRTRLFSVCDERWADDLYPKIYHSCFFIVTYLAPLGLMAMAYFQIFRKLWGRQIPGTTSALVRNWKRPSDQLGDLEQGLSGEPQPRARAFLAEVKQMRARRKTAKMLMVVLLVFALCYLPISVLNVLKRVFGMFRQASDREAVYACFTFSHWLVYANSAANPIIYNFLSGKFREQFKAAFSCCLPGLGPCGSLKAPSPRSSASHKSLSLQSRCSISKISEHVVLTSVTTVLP
# OX1R antag-2 = OX1R (human) antagonism | OX1R-expressing cells, FRET antagonist read-out | inhibition, % at 6.6 µM | 1.8% of 330,000 active | AID 485270; in the data active = inhibition mostly above about 38%, no sharp cut-off; inactive = mostly below about 40%
# CHO-K1 Ca PAM = nonselective activator or artifact in parental CHO-K1 calcium assay; ATP EC20, Fluo-8 calcium fluorescence; 0% at ATP EC20, 100% at ATP max; activation, % at 3 µM; 0.02% of 360,000 active; AID 602247;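 active = activation above the run cutoff, the mean activation of all test compounds plus 3 SD, cut at about 40% in these data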;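 note: peak over basal fluorescence ratio in a 140 s read after ATP addition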
# CHO parental Ca = signal in parental CHO cells, OX1R antagonist counter-screen. parental CHO-K1, ATP-induced calcium, Fluo-8 fluorescence. inhibition, % at 5.6 µM. 0.63% of 330,000 active;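 active = inhibition above that plate's mean sample inhibition plus 3 SD, cut at about 26% in these data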
#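 Measured by: calcium-sensitive Fluo-8 fluorescence / Test system: CHO parental line / Controls: ATP-challenged DMSO wells low, unchallenged DMSO wells high / Measure: % inhibition / Compound: single nominal dose of 5.6 µM per compound / Replicates: single well per compound, no replicates / Reagent: ATP as calcium-mobilizing challenge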
# CHO-K1 Ca antag = nonselective inhibitor or artifact in parental CHO-K1 cells; 0.6% of 360,000 active; inhibition, % at 3 µM; ATP-induced calcium, Fluo-8 fluorescence; AID 602250;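 active = inhibition above a per-plate cutoff, the plate's mean sample inhibition plus 3 SD, cut at about 24% in these data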
# Numbers stand for hits; . = inactive; / = not tested or not shown.
SMILES,M1 ag parental,OX1R antag-1,OX1R antag-2,CHO-K1 Ca PAM,CHO parental Ca,CHO-K1 Ca antag
CC1CC1C(=O)Nc1cc(C(F)(F)F)ccc1N1CCOCC1 (centres undefined),.,.,.,.,.,.
CCCCOc1ncnc2c1[nH]c1ccc(C)cc12,.,.,.,.,56,.
COc1ccc(C2NCCc3c2[nH]c2ccccc32)cc1COc1ccc(F)cc1 (centres undefined),.,.,.,.,32,.
Cc1c(NC(=O)c2ccc(C(=O)Nc3c(C)n(C)n(-c4ccccc4)c3=O)cc2)c(=O)n(-c2ccccc2)n1C,.,.,.,.,.,.
CSc1ncccc1C(=O)Nc1ccc2nc(C)sc2c1,.,.,.,.,.,.
COc1ccc(CN(C)CC(O)COC(c2ccccc2)c2ccccc2)c(OC)c1OC (centres undefined),28,.,.,.,.,.
CCCOC(=O)c1ccc(NC(=O)c2ccccc2OC)cc1,.,.,76.4,.,.,.
Cc1cc(C(=O)N/N=C/c2ccc(O)c([N+](=O)[O-])c2)n[nH]1,.,.,60.1,.,.,.
COc1ccc(-c2[nH]c3ccccc3c2SCCNC(=O)c2cc3ccccc3oc2=O)cc1,.,.,42,.,.,.
CCOC(=O)c1nn(-c2ccccc2)c(C#N)c1N,.,.,.,.,.,.
CCc1nnc(N/N=C/c2ccccc2F)n1N,.,.,74,.,.,.
Oc1c(C=Nc2cccc3cccnc23)sc2ccccc12,/,99.0,.,/,49.0,/
CCOC(=O)/C(N=Nc1c(C)n(C)n(-c2ccccc2)c1=O)=C(/O)c1ccccc1,.,.,52,.,.,.
CN(CC(=O)Nc1cccc(S(=O)(=O)N2CCOCC2)c1)CC(=O)Nc1ccc(Cl)c(C(F)(F)F)c1,.,.,.,.,49.5,.
O=C(C1=C(O)C(=O)N(CCN2CCOCC2)C1c1ccccn1)c1cccs1 (centres undefined),.,.,59,.,.,.
CCCOc1ncnc2c1[nH]c1ccc(OC)cc12,.,.,.,.,.,.
Cc1cccc(C)c1NC(=O)CN(c1ccccn1)S(=O)(=O)c1ccc(F)cc1,.,.,.,.,.,.
CCOc1cc(CNc2ccc3[nH]c(=O)[nH]c3c2)ccc1OCC(=O)NC(C)(C)C,.,.,.,.,.,.
Cc1ccc(S(=O)(=O)N2CCN(c3ccnc4cc(Cl)ccc34)CC2)cc1C,.,.,.,.,37.5,.
O=C(Nc1ccc(Cl)cn1)c1ccccc1[N+](=O)[O-],.,.,.,.,.,.
COc1ccc(/C=N/NC(=O)c2cc3c(OC)ccc(OC)c3[nH]2)cc1O,.,.,61.9,.,.,.
Nc1ccc(-n2nncc2-c2ccc(Cl)cc2)cc1,17,.,.,.,.,.
C#CCN(C[C@H]1[C@H](OC(=O)NCc2ccccc2)[C@H](OC(=O)NCc2ccccc2)C[C@@H](C(=O)OC)[C@H]1C(=O)OC)S(=O)(=O)c1ccc(C)cc1,.,/,/,.,/,37.9
CCOC(=O)c1nn(-c2ccc(F)cc2)c(-c2ccccc2)c1C(=O)c1ccccc1,.,.,.,.,.,.
O=C(Nc1ccc(F)cc1F)c1cc(-c2ccco2)on1,.,.,.,.,35,.
SMILES,M1 ag parental,OX1R antag-1,OX1R antag-2,CHO-K1 Ca PAM,CHO parental Ca,CHO-K1 Ca antag
COCCNC(=O)C1(C)CCCN(C(=O)c2ccc(F)c(Cl)c2)C1 (centres undefined),.,/,/,.,/,.
CSc1nc(N)nc(SCC(=O)Nc2cccc(F)c2)c1C#N,.,.,.,.,62,.
COc1cccc(OCCSc2nc(N)cc(N)n2)c1,.,.,.,.,.,26.9
CCCCOc1ccc(C(=O)Nc2ccncc2)cc1,.,45,.,.,42,.
Cc1cccc(N2CCN(C(=O)C3CCN(c4ncnc5c4nc4n5CCCCC4)CC3)CC2)c1C,.,.,.,.,.,.
O=C(COC(=O)c1ccccc1NCCO)Nc1cc(C(F)(F)F)ccc1N1CCOCC1,.,.,.,.,.,.
CCN1CCN(C(=O)c2c(-c3c(Cl)cccc3Cl)noc2C)CC1,.,.,.,.,.,.
CCOc1ccccc1OCC(=O)Nc1cccc(S(=O)(=O)N2CCCCCC2)c1,.,.,.,.,.,.
CCS(=O)(=O)c1ccc2oc(SCC(=O)NC(C)C3CC4CCC3C4)nc2c1 (centres undefined),.,.,.,.,.,24.9
N#CCCn1cc(/C=N/O)c(-c2ccccc2)n1,.,.,.,.,.,.
CN(C)S(=O)(=O)Oc1ccsc1C(=O)Nc1cccc(Cl)c1Cl,.,.,.,.,46,.
O=C(O)c1cc2nccc(-c3ccc(F)cc3)n2n1,.,.,43,.,.,.
O=C(N/N=C/c1ccc([N+](=O)[O-])cc1)c1cc(C2CC2)[nH]n1,.,.,67.8,.,.,.
Nc1nc(N)c(Br)c(Nc2ccc(Cl)c(Cl)c2)n1,.,/,/,.,/,.
O=C(CSc1cn(CCNC(=O)c2ccccc2)c2ccccc12)NCc1ccco1,.,.,41,.,.,.
O=S(=O)(c1cc(F)ccc1F)N1CCN(c2ncnc3ccccc23)CC1,18.1,45.3,.,.,48.8,.
COCCN(C(=O)c1ccco1)C(C(=O)NC1CCCC1)c1cccs1 (centres undefined),.,.,.,.,.,25
Cc1nc2ccc(C(=O)NCCc3c[nH]c4ccccc34)cn2c1N(C)C(=O)CCc1ccccc1,.,/,/,.,/,.
COC(=O)c1cc(OC)c(OC)cc1NC(=O)c1ccc(C)cc1,.,.,.,.,.,.
O=C(NCCOc1ccccc1)c1ccc2c(c1)S(=O)(=O)c1cc(Cl)ccc1C2=O,.,.,.,.,.,.
N#C/C(=N\Nc1ccc(Cl)cc1)C(N)=S,.,.,49.5,.,.,25.2
CC1CCCN(C(=O)c2ccc(S(=O)(=O)N3CCC(c4nc5ccccc5s4)CC3)cc2)C1 (centres undefined),.,.,.,.,.,.
CC(=O)c1cccc([N+](=O)[O-])c1,.,.,.,.,.,.
O=C(C1CCN(S(=O)(=O)c2cccc3nsnc23)CC1)N1CC=C(c2ccccc2)CC1,.,.,.,.,.,.
S=c1[nH]ncn1/N=C/c1cccs1,.,.,.,.,.,.
